# ZTA DNA inh: ZTA (EBV) inhibition in EBNA-1 counter-screen; inhibition, % at 11 µM; 320,000 tested, 0.15% active; ZTA-DNA binding, fluorescence polarization; AID 2234; in the data active = inhibition above about 33%
# Target sequence (P03206 whole entry, looked up): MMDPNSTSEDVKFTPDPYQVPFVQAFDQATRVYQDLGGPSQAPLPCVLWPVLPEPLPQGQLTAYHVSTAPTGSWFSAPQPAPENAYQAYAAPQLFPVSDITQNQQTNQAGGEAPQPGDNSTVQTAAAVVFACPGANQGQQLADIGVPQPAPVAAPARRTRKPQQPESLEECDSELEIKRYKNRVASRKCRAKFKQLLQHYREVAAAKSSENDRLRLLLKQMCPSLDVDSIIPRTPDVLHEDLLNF
# HCV core dimer: inhibitors of HCV core protein dimerization, primary screen, biochemical, TR-FRET, high-throughput; TR-FRET GST/Flag-core106 dimerization, 1536-well; inhibition, % at 5 µM; 300,000 tested, 0.33% active; AID 1899, 2009;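 active = inhibition above the mean of all tested compounds plus 3 SD, set per screening campaign, cut at about 45% in these data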
#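 Test system: GST/Flag-tagged HCV core106 proteins; Medium: KF-containing HEPES buffer, pH 7.45, DTT, CHAPS, BSA; Times: compound-protein-antibody incubation 4 h at 22.5 °C; Detection: TR-FRET 671 and 617 nm emission; Benchmarks: wells lacking GST-core106 and wells with excess unlabelled core106.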
# GPR7 antag: GPR7 receptor antagonists, primary screen, cell-based, fluorescence, single concentration. Neuropeptides B/W receptor type 1 (Homo sapiens), P48145. 290,000 tested, 1.1% active. GPR7-expressing cells, fluorescence antagonist assay. inhibition, % at 4.4 µM; in the data active = inhibition above about 16%, passing the limit was not always enough;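 also: cells stimulated with the agonist NPW; 0% = agonist with vehicle and 100% = vehicle without agonist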
# EBNA-1 inh: EBNA-1 DNA-binding inhibitors, primary screen, biochemical, fluorescence polarization; inhibition, % at 14.8 µM; AID 1950, 2009; 300,000 tested, 0.34% active; in the data active = inhibition above about 28%
# EBV gp42 inh: Epstein-Barr virus gp42 inhibitors, primary screen, biochemical, uHTS, fluorescence polarization. Fluorescence polarization binding assay, mP read-out. AID 1085, 2008. inhibition, % (tested at 21.74 µM). 220,000 tested, 0.42% active; in the data active = inhibition above about 50%
# HCV NS3 hel inh: inhibitors of HCV NS3 helicase, primary screen, biochemical, Cy5 molecular beacon fluorescence; NS3 helicase DNA unwinding; Hepatitis C virus NS3 helicase; inhibition, % at 10.9 µM; 290,000 tested, 0.56% active;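 active = inhibition above the mean of all tested compounds plus 3 SD, set per campaign, cut at about 35% in these data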;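 also: 0% = DMSO wells and 100% = thioflavine S control wells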
#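 test system = hepatitis C virus NS3 helicase domain fragment enzyme | reagent = annealed dual-labelled DNA beacon duplex, ATP-started | times = 1 h at 25 °C | detection = Cy5 fluorescence, 0 and 60 min reads | read-out basis = percent inhibition from t60/t0 fluorescence ratio | control set = DMSO and thioflavine S | replication = one well per compound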
# GPR7 antag cf: GPR7 receptor antagonists, confirmation, cell-based, fluorescence, single concentration | inhibition, % at 4.4 µM | shares compounds with GPR7 antag | 2,400 tested, 52% active | AID 1952, 2009 | GPR7-expressing cells, calcium fluorescence antagonist mode; in the data active = inhibition above about 24%;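 also: stimulated with the GPR7 agonist NPW; 0% = agonist plus vehicle and 100% = vehicle alone without agonist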
# MCHR1 antagonist: MCHR1 antagonists in cells, counter-screen for GPR7 antagonist project, cell-based, fluorescence, human; shares compounds with GPR7 antag; MCHR1-expressing cells, fluorescence antagonist assay; inhibition, % at 4.4 µM; 2,400 tested, 62% active; AID 2148, 2009; in the data active = inhibition above about 22%;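 also: 0% = vehicle with agonist and 100% = vehicle without agonist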
# The depositor's hits bear a star; · = no result shown. This is a sample that favours compounds with a hit; in the whole collection about 2.3% have one here.
SMILES,ZTA DNA inh,HCV core dimer,GPR7 antag,EBNA-1 inh,EBV gp42 inh,HCV NS3 hel inh,GPR7 antag cf,MCHR1 antagonist
CC(C)C1N(C(=O)CN2CCCCC2)CCN1S(=O)(=O)c1ccccc1 (centres undefined),6,-3,27*,0,-11,-7,-9,-2
O=C(Nc1ccc(Cl)c(Cl)c1)c1ccc2c(c1)OCO2,-6,-7,27*,1,·,1,13,32*
Cc1ccccc1COCCN1CCN(S(=O)(=O)c2ccccc2)CCC1=O,3,4,·,7,-2,·,·,·
CC(NCc1ccc(-c2ccccc2)cc1)C(O)c1ccccc1 (centres undefined),-8,-9,31*,2,-22,-69,25*,51*
O=C(O)c1ccc(CNS(=O)(=O)c2ccc3ccccc3c2)cc1,6,0,23*,-1,·,22,6,-4
CCOC(=O)C1(CC2CC2)CCN(C(=O)c2cc(C3CC3)nc3ccccc23)CC1,-11,5,-21,-2,-12,-6,·,·
CC1(c2ccc(OC(F)F)cc2)NC(=O)N(CC(=O)Nc2ccc3c(c2)OCO3)C1=O (centres undefined),17,-2,78*,3,2,-6,83*,82*
CCN1C(=O)C(CC(=O)Nc2ccc(F)cc2)N(CCCN2CCN(c3ccc(F)cc3)CC2)C1=S (centres undefined),-27,-14,33*,-9,-11,-87,29*,62*
COc1ccc(C2CC(=O)C(C=NCCN3CCOCC3)=C(O)C2)cc1 (centres undefined),-20,-3,23*,3,-14,15,-1,5
O=[N+]([O-])/C=C\c1ccc(N2CCCC2)c(F)c1,·,·,3,·,-80,4,·,·
COc1ccccc1N1CCN(CC(=O)Nc2ccc(C)c(F)c2)CC1,-19,-6,26*,-7,7,-12,-3,1
Cc1noc(C)c1C(=O)OCC(=O)Nc1c(F)cccc1F,-3,3,-7,0,1,1,·,·
O=C(COC(=O)c1ccccc1F)c1ccc(-n2nncc2-c2ccco2)cc1,1,28,22*,9,-1,12,7,26*
COc1cccc(Cn2cccc(NC(=O)Nc3cccc(C#N)c3)c2=O)c1,5,0,27*,9,-19,16,26*,67*
O=C(c1ccc(NS(=O)(=O)c2cccs2)cc1)N1CCCCC1,-14,-2,21*,1,-8,10,-15,3
Cc1c(C)n(Cc2ccc(F)cc2)c2ccc(C(=O)NCCN3CCOCC3)cc12,-3,1,2,-7,·,-59,·,·
CCN(CC)S(=O)(=O)c1cc(NC(=O)CSc2nnc(N)s2)ccc1C,-18,·,·,·,·,·,·,·
COc1ccc2nc(NC(=O)CSc3cn[nH]n3)sc2c1,-2,-7,10,-11,·,2,·,·
COc1cccc(NC(=O)Cn2nnc(C(=O)Nc3ccccc3)c2N)c1,10,8,-17,15,3,0,·,·
O=C(NC1CCCCC1)C(c1ccccc1F)N(C(=O)c1csnn1)C1CCCC1 (centres undefined),-16,1,23*,-11,·,7,17,19
CC(C)[C@H](NC(=O)c1ccco1)C(=O)OCc1cc(=O)n2c(n1)sc1ccccc12,2,23,-13,7,45,1,·,·
Fc1ccc(NC(=S)NCCc2ccccc2)c(F)c1F,1,2,28*,-1,-23,9,8,55*

# From PubChem BioAssay
